Data: ChEMBL document CHEMBL1921722, “In vitro and in vivo evaluation of select kahalalide F analogs with antitumor and antifungal activities” (Bioorg Med Chem, 2011)
The source made the active and inactive calls.

Tests used:
NCI-H23 = assay: Antitumor activity against human NCI-H23 cells xenografted in mouse assessed as tumor cell killing at 4.7 mg/kg, ip qd for 4 days by MTT assay; assay type: functional, organism-based; design: dose 4.7 mg/kg
How it was run: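 Hollow-fiber assay in mice. Tumor lines were grown in RPMI-1640 with 10% FBS and 2 mM glutamine. Cells at 2 × 10^6 cells/ml were loaded into 1 mm PVDF fibers (500,000 Da cutoff), heat-sealed at 2 cm and held 24–48 h at 37 °C, 5% CO2 before implantation. Compound was given IP. Fibers were collected the day after the fourth treatment for MTT (OD 540 nm, group means). A ≥50% cut in percent net growth versus vehicle counted as positive.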

CCRF-CEM [1] = assay: Cytotoxicity against human CCRF-CEM cells assessed as cell growth at 800 nM by sulforhodamine B assay relative to control; assay type: functional; details: read-out: Activity
U-251 [2] = assay: Antitumor activity against human U251 cells xenografted in mouse assessed as tumor cell killing at 2.35 mg/kg, ip qd for 4 days by MTT assay; assay type: functional, organism-based; design: dose 2.35 mg/kg
OVCAR-4 = assay: Cytotoxicity against human OVCAR4 cells assessed as cell growth at 8 nM by sulforhodamine B assay relative to control; assay type: functional; details: read-out: Activity
LOX IMVI [3] = assay: Cytotoxicity against human LOXIMVI cells assessed as cell growth at 8 uM by sulforhodamine B assay relative to control; assay type: functional; details: read-out: Activity
SR = assay: Cytotoxicity against human SR cells assessed as cell growth at 80 uM by sulforhodamine B assay relative to control; assay type: functional; details: read-out: Activity
MDA-MB-435 [4] = assay: Antitumor activity against human MDA-MB-435 cells xenografted in mouse assessed as tumor cell killing at 2.35 mg/kg, ip qd for 4 days by MTT assay; assay type: functional, organism-based; design: dose 2.35 mg/kg
SF-268 [5] = assay: Cytotoxicity against human SF268 cells assessed as cell growth at 80 uM by sulforhodamine B assay relative to control; assay type: functional; details: read-out: Activity
COLO 205 = assay: Cytotoxicity against human COLO205 cells assessed as cell growth at 8 nM by sulforhodamine B assay relative to control; assay type: functional; details: read-out: Activity
How it was run: (§1)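 Run at NCI in the DTP 60-cell-line human tumor panel by standard procedure. Compounds were first screened at a single concentration, then tested at five tenfold-spaced concentrations. GI50 is the concentration reducing treated-cell growth to half that of untreated controls; TGI is the concentration completely halting growth.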

SF-539 = assay: Cytotoxicity against human SF539 cells assessed as cell growth at 8 uM by sulforhodamine B assay relative to control; assay type: functional; details: read-out: Activity
CCRF-CEM [6] = assay: Cytotoxicity against human CCRF-CEM cells assessed as cell growth at 80 nM by sulforhodamine B assay relative to control; assay type: functional; details: read-out: Activity
SF-268 [7] = assay: Cytotoxicity against human SF268 cells assessed as cell growth at 80 nM by sulforhodamine B assay relative to control; assay type: functional; details: read-out: Activity
CCRF-CEM [8] = assay: Cytotoxicity against human CCRF-CEM cells assessed as cell growth at 80 uM by sulforhodamine B assay relative to control; assay type: functional; details: read-out: Activity
K562 = assay: Cytotoxicity against human K562 cells assessed as cell growth at 80 uM by sulforhodamine B assay relative to control; assay type: functional; details: read-out: Activity
SNB-75 [9] = assay: Cytotoxicity against human SNB75 cells assessed as cell growth at 800 nM by sulforhodamine B assay relative to control; assay type: functional; details: read-out: Activity
SF-295 [10] = assay: Antitumor activity against human SF295 cells xenografted in mouse assessed as tumor cell killing at 2.35 mg/kg, ip qd for 4 days by MTT assay; assay type: functional, organism-based; design: dose 2.35 mg/kg
HT-29 = assay: Cytotoxicity against human HT-29 cells assessed as cell growth at 8 nM by sulforhodamine B assay relative to control; assay type: functional; details: read-out: Activity
SNB-75 [11] = assay: Cytotoxicity against human SNB75 cells by sulforhodamine B assay; assay type: functional
How it was run: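 NCI Developmental Therapeutics Program 60-cell-line human tumor panel screen, run at NCI. A single-concentration pre-screen was followed by a five-concentration dose-response in 10-fold steps. GI50 is the concentration that reduces growth of treated cells to half that of untreated control cells. TGI is the concentration that completely halts growth.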

UACC-62 [12] = assay: Antitumor activity against human UACC62 cells xenografted in mouse assessed as tumor cell killing at 2.35 mg/kg, ip qd for 4 days by MTT assay; assay type: functional, organism-based; design: dose 2.35 mg/kg
NCI-H522 = assay: Antitumor activity against human NCI-H522 cells xenografted in mouse assessed as tumor cell killing at 2.35 mg/kg, ip qd for 4 days by MTT assay; assay type: functional, organism-based; design: dose 2.35 mg/kg
[13] = system: Mycobacterium intracellulare; assay: Antimicrobial activity against Mycobacterium intracellular ATCC 23068 after 5 days by MABA assay; assay type: functional, organism-based; details: ATCC 23068, 120 h
How it was run: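 M. intracellulare was tested by a modified Franzblau method. Samples were serially diluted in 20% DMSO/saline, run in duplicate, and inocula were adjusted by OD630. […] IC50 is 50% growth inhibition; MIC is the lowest concentration with no detectable growth.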

OVCAR-5 = assay: Antitumor activity against human OVCAR5 cells xenografted in mouse assessed as tumor cell killing at 2.35 mg/kg, ip qd for 4 days by MTT assay; assay type: functional, organism-based; design: dose 2.35 mg/kg
CCRF-CEM [14] = assay: Cytotoxicity against human CCRF-CEM cells assessed as cell growth at 8 nM by sulforhodamine B assay relative to control; assay type: functional; details: read-out: Activity
SK-MEL-2 = assay: Cytotoxicity against human SK-MEL-2 cells assessed as cell growth at 80 nM by sulforhodamine B assay relative to control; assay type: functional; details: read-out: Activity
LOX IMVI [15] = assay: Cytotoxicity against human LOXIMVI cells assessed as cell growth at 80 nM by sulforhodamine B assay relative to control; assay type: functional; details: read-out: Activity
CCRF-CEM [16] = assay: Cytotoxicity against human CCRF-CEM cells by sulforhodamine B assay; assay type: functional; how it was run: as §1
SF-295 [17] = assay: Antitumor activity against human SF295 cells xenografted in mouse assessed as tumor cell killing at 3.1 mg/kg, ip qd for 4 days by MTT assay; assay type: functional, organism-based; design: dose 3.1 mg/kg
MDA-MB-435 [18] = assay: Antitumor activity against human MDA-MB-435 cells xenografted in mouse assessed as tumor cell killing at 3.1 mg/kg, ip qd for 4 days by MTT assay; assay type: functional, organism-based; design: dose 3.1 mg/kg
UACC-62 [19] = assay: Antitumor activity against human UACC62 cells xenografted in mouse assessed as tumor cell killing at 3.1 mg/kg, ip qd for 4 days by MTT assay; assay type: functional, organism-based; design: dose 3.1 mg/kg
U-251 [20] = assay: Antitumor activity against human U251 cells xenografted in mouse assessed as tumor cell killing at 3.1 mg/kg, ip qd for 4 days by MTT assay; assay type: functional, organism-based; design: dose 3.1 mg/kg
CAKI-1 [21] = assay: Cytotoxicity against human Caki1 cells by sulforhodamine B assay; assay type: functional; how it was run: as §1
CAKI-1 [22] = assay: Cytotoxicity against human Caki1 cells assessed as cell growth at 800 nM by sulforhodamine B assay relative to control; assay type: functional; details: read-out: Activity
CAKI-1 [23] = assay: Cytotoxicity against human Caki1 cells assessed as cell growth at 8 nM by sulforhodamine B assay relative to control; assay type: functional; details: read-out: Activity
CAKI-1 [24] = assay: Cytotoxicity against human Caki1 cells assessed as cell growth at 8 uM by sulforhodamine B assay relative to control; assay type: functional; details: read-out: Activity
CAKI-1 [25] = assay: Cytotoxicity against human Caki1 cells assessed as cell growth at 80 nM by sulforhodamine B assay relative to control; assay type: functional; details: read-out: Activity
[26] = read-out: pLC50 (the source's name) (converted)

Row | SMILES | Activity (NCI-H23) | growth at 0.008 µM (OVCAR-4) | growth at 8 µM (LOX IMVI [3]) | growth at 0.008 µM (COLO 205) | growth at 8 µM (SF-539) | growth at 0.08 µM (SF-268 [7]) | growth at 80 µM (K562) | growth at 0.8 µM (SNB-75 [9]) | growth at 0.008 µM (HT-29) | GI50 (SNB-75 [11]; read-out: GI50) | TGI (SNB-75 [11]; read-out: TGI) | GI50 (SNB-75 [11]; read-out: pGI50 (converted)) | TGI (SNB-75 [11]; read-out: pTGI (converted)) | IC50 [13] | MBC [13] | MIC [13] | growth at 0.08 µM (SK-MEL-2) | growth at 0.08 µM (LOX IMVI [15]) | other results
1 | C/C=C1\NC(=O)[C@H](Cc2ccccc2)NC(=O)[C@@H](C(C)C)NC(=O)[C@@H]([C@@H](C)CC)NC(=O)[C@H](NC(=O)[C@H](NC(=O)[C@H](CCCNCc2ccc(N3CCOCC3)cc2)NC(=O)[C@H]2CCCN2C(=O)[C@H](NC(=O)[C@@H](NC(=O)[C@@H](NC(=O)[C@H](NC(=O)CCCC(C)C)C(C)C)[C@@H](C)O)C(C)C)C(C)C)[C@@H](C)CC)[C@@H](C)OC(=O)[C@H](C(C)C)NC1=O | inactive | 103% | 20% | 103% | -89% | 103% | -39% | 54% | 92% | 808 nM | 1900 nM | 813 nM | 1910 nM | > 20000 nM | > 20 µM | > 20 µM | 101% | 100% | growth at 0.8 µM (CCRF-CEM [1]): 128%; Activity (U-251 [2]): inactive; growth at 80 µM (SR): -7%; Activity (MDA-MB-435 [4]): inactive; growth at 80 µM (SF-268 [5]): 18%; growth at 0.08 µM (CCRF-CEM [6]): 123%; growth at 80 µM (CCRF-CEM [8]): -31%; Activity (SF-295 [10]): inactive; Activity (UACC-62 [12]): inactive; Activity (NCI-H522): inactive; Activity (OVCAR-5): inactive; growth at 0.008 µM (CCRF-CEM [14]): 122%; GI50 (CCRF-CEM [16]): 22900 nM; CC50 (CCRF-CEM [16]; [26]): > 75900 nM; TGI (CCRF-CEM [16]; read-out: pTGI (converted)): 39800 nM
2 | C/C=C1\NC(=O)[C@H](Cc2ccccc2)NC(=O)[C@@H](C(C)C)NC(=O)[C@@H]([C@@H](C)CC)NC(=O)[C@H](NC(=O)[C@H](NC(=O)[C@H](CCCNCc2ccc(F)c(C)c2)NC(=O)[C@H]2CCCN2C(=O)[C@H](NC(=O)[C@@H](NC(=O)[C@@H](NC(=O)[C@H](NC(=O)CCCC(C)C)C(C)C)[C@@H](C)O)C(C)C)C(C)C)[C@@H](C)CC)[C@@H](C)OC(=O)[C@H](C(C)C)NC1=O | inactive | 100% | -85% | 99% | -93% | 99% | -14% | 21% | 100% | 370 nM | 1250 nM | 372 nM | 1260 nM | > 20000 nM | > 20 µM | > 20 µM | 101% | 94% | Activity (SF-295 [17]): inactive; Activity (MDA-MB-435 [18]): inactive; Activity (UACC-62 [19]): inactive; Activity (U-251 [20]): inactive; GI50 (CAKI-1 [21]): 1450 nM; CC50 (CAKI-1 [21]; [26]): 4790 nM; TGI (CAKI-1 [21]; read-out: pTGI (converted)): 2630 nM; growth at 0.8 µM (CAKI-1 [22]): 103%; growth at 0.008 µM (CAKI-1 [23]): 130%; growth at 8 µM (CAKI-1 [24]): -86%; growth at 0.08 µM (CAKI-1 [25]): 150%
